The record followed here is PubChem BioAssay.

Active and inactive are the calls of the source.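 The calls were made as follows, unless noted: active = mean duplicate activation above the buffer control mean plus 5 SD of those controls; inactive = the rest.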

Assay [1] can be described thus: nonspecific flux increase, KCNQ1-free cells – parental CHO cells, counter-screen for KCNQ1 potentiator project (AID 493006;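 active = duplicate-averaged activation above buffer control mean plus 5 SD of those controls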). The note with it: parental CHO-K1 cells, FluxOR thallium flux, at 10 µM; hits give high values. The method, boiled down: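 Test system: parental CHO-K1 cells, FluxOR dye-loaded / Probe or stimulus: potassium plus thallium depolarizing stimulus, 5x stock 12.5 mM K2SO4, Tl2SO4 / Timing: overnight 37 °C plating, 90 min dye, 20 min dark compound / Measured by: kinetic thallium-flux fluorescence / Read-out: max-minus-min fluorescence over baseline, percent of buffer-to-R-L3 span / Benchmarks: buffer and R-L3 controls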

Assay [2] addresses Potassium voltage-gated channel subfamily KQT member 1 (Homo sapiens) (UniProt P51787). As to the kind of experiment: enhancement of KCNQ1 channel thallium flux – FluxOR thallium flux, CHO cells, duplicates, confirmation (AID 493007;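 active = potentiation averaged over duplicate wells exceeding buffer-only control mean by more than 3 SD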;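 as to outcome: cells depolarized by a potassium plus thallium sulfate stimulus after compound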;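 as to potentiation: 0% = buffer-only wells and 100% = R-L3 activator control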). The note with it: KCNQ1 cell line, FluxOR thallium flux fluorescence, at 10 µM; hits give high values, % of reference activator effect, buffer zero. The gist of the method: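 Assay system: CHO cells carrying KCNQ1 | Controls: Buffer and R-L3 controls | Schedule: FluxOR dye loading 90 min, compound exposure 20 min, room temperature | Read-out: Baseline-normalized fluorescence change, percent of buffer-to-R-L3 range | Replicates: Each compound tested in duplicate | Technique: Kinetic thallium influx fluorescence with FluxOR dye, 10 s baseline, 110 s post-stimulus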

In assay [3] the target is Potassium voltage-gated channel subfamily KQT member 2 (Rattus norvegicus) (UniProt O88943). Put plainly: KCNQ2 thallium flux enhancement – KCNQ2-CHO-K1 cells, selectivity assay for KCNQ1 potentiator project (AID 493009;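 active = mean duplicate potentiation above the buffer control mean plus 5 SD of buffer wells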;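 also: assay conditions were tuned for KCNQ1 rather than KCNQ2 modulators; signal is max minus min fluorescence divided by baseline after thallium stimulus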). The note with it: FluxOR thallium flux fluorescence, at 10 µM; hits give high values, scaled: buffer 0, activator control 100.
Potassium voltage-gated channel subfamily KQT member 2 (Rattus norvegicus), sequence (O88943 whole entry, looked up): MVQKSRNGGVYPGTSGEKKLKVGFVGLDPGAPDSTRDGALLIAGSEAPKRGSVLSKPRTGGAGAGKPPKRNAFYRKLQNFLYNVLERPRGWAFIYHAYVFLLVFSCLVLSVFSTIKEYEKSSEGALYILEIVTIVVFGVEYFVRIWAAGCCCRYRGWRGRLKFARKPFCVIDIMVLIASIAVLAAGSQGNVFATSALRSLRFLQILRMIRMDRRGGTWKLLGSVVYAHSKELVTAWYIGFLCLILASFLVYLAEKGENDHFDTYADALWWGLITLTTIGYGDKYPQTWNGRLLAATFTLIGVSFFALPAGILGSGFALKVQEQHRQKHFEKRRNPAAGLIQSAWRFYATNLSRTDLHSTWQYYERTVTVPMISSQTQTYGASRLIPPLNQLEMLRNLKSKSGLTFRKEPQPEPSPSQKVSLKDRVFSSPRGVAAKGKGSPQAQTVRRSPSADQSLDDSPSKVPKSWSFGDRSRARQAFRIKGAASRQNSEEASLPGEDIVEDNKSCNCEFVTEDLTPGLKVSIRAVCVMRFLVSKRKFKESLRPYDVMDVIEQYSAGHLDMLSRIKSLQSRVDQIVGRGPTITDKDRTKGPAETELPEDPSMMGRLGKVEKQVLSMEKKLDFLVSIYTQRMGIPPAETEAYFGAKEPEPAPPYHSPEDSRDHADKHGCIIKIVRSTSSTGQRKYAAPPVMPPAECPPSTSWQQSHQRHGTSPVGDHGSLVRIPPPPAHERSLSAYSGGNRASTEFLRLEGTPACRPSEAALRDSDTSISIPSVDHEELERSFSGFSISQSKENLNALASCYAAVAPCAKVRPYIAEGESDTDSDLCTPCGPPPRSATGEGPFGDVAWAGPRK
The target of assay [4] is Potassium voltage-gated channel subfamily KQT member 1 (Homo sapiens) (UniProt P51787). As to the kind of experiment: KCNQ1 activators by electrophysiology – IonWorks patch clamp, KCNQ1-CHO cells, orthogonal assay for KCNQ1 potentiator project, confirmation (AID 493184;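 active = current rise at least 3 SD above the untreated control mean in each of two repeat wells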). The note with it: automated patch clamp current, at 10 µM; hits give high values. The method, boiled down:
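Material: KCNQ1-expressing CHO cells; doses: 10 µM final, single point; probe or stimulus: voltage step from -90 mV holding to +40 mV, 2,000 ms; signal: automated voltage clamp, amphotericin B perforated patch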

The target in assay [5] is Potassium voltage-gated channel subfamily E member 1 (Homo sapiens) + Potassium voltage-gated channel subfamily KQT member 1 (Homo sapiens) (UniProt P15382+P51787). As to the kind of experiment: KCNQ1-E1 channel activation – thallium flux, CHO-K1 KCNQ1/E1 cells, selectivity assay for KCNQ1 potentiator project, confirmation (AID 493186).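 As to activation: 0% = assay buffer control and 100% = R-L3 activator control.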 The note with it: FluxOR thallium flux, at 10 µM; hits give high values. The gist of the method:
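Test system: CHO-K1 cells with KCNQ1/E1. Times: 90-min dye loading then 20-min compound exposure, both at room temperature. Measured by: kinetic FluxOR thallium-flux fluorescence, 10 s baseline plus 110 s after stimulus. Repeats: duplicate wells per compound.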

Potassium voltage-gated channel subfamily KQT member 1 (Homo sapiens), sequence (P51787 whole entry, looked up): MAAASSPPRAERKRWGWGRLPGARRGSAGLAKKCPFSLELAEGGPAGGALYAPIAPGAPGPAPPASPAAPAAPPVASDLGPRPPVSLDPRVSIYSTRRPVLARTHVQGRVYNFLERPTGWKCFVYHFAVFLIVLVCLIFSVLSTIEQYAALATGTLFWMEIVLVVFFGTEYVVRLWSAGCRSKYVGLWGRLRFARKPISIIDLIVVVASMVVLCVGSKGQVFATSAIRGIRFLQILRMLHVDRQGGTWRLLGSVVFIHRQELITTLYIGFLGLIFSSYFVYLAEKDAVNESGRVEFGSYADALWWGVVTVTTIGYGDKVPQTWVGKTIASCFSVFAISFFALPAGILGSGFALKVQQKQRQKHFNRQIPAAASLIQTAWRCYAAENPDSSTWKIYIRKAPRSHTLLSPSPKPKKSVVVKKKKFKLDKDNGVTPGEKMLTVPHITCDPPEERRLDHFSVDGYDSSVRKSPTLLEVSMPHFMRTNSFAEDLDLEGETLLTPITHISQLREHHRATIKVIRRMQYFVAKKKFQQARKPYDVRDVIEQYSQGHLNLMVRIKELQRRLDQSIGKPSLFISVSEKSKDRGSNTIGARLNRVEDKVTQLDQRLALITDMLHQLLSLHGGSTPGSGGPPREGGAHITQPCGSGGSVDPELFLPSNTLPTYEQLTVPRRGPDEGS
Potassium voltage-gated channel subfamily E member 1 (Homo sapiens) + Potassium voltage-gated channel subfamily KQT member 1 (Homo sapiens), sequence (P51787 whole entry, looked up): as the sequence (P51787 whole entry, looked up) above

For `COc1ccc(-c2csc(NC(=S)NC(=O)c3ccco3)n2)cc1Br`, the outcome in assay [1], in assay [3], in assay [4] and in assay [5] was inactive. In addition, the potentiation in assay [2] was 25% (active).

`CCOC(=O)C1CCN(S(=O)(=O)c2ccc3c4c2CC(=O)N4CC(C)S3)CC1` (stereo not given): the result in assay [1], in assay [2], in assay [3], in assay [4] and in assay [5] was inactive.

For the molecule `Cc1ccc(O)c(NC(=S)NC(=O)Cc2ccc(Cl)cc2)c1`, the outcome in assay [1], in assay [4] and in assay [5] was inactive. The potentiation in assay [2] was 38% (active); in assay [3] it was 154% (active).

On to `C#CCNc1cc(-c2ccccc2)nc2ncnn12`, for which the result in assay [1], in assay [2], in assay [3], in assay [4] and in assay [5] was inactive.

For the molecule `Oc1oc(-c2ccccc2)nc1/C=N/c1nccs1`, the result in assay [1], in assay [3], in assay [4] and in assay [5] was inactive. For the same molecule, the potentiation in assay [2] was 29.5% (active).

As to `CCN(CC)C(=S)SCC(=O)Nc1nc(=O)c2ccccc2s1`, the result in assay [1], in assay [2], in assay [3], in assay [4] and in assay [5] was inactive.

Regarding `O=C(NC(=S)NCCc1ccccc1)c1ccco1`, the outcome in assay [1], in assay [2], in assay [3], in assay [4] and in assay [5] was inactive.

Regarding `CC(C)c1ccc(OCC(=O)NNC(=S)NC(=O)c2cccs2)c(Br)c1`, the outcome in assay [1], in assay [3], in assay [4] and in assay [5] was inactive. In addition, the potentiation in assay [2] was 22% (active).

Regarding `Cc1ccc(C(=O)OCC(=O)NCCC2=CCCCC2)s1`, the result in assay [1], in assay [2], in assay [3], in assay [4] and in assay [5] was inactive.

With `OCCNCc1cc(Br)ccc1OCc1ccccc1Cl`, the result in assay [1], in assay [2], in assay [3], in assay [4] and in assay [5] was inactive.

With `CC12CCC(C/C1=N\N=C1\NC(=O)/C(=C\c3cccc(Br)c3)S1)C2(C)C` (stereo not given), the result in assay [1], in assay [4] and in assay [5] was inactive. The potentiation in assay [2] was 51% (active); in assay [3] it was 154% (active).

Consider `CCOC(=O)c1cc2c(C)n(-c3ccc(C)cc3)c(C)c2ccc1=O`, for which the result in assay [1], in assay [3], in assay [4] and in assay [5] was inactive. Besides, the potentiation in assay [2] is 19.5% (active).

As for `O=C(NCc1ccccc1)C(=O)Nc1nc(C23CC4CC(CC(C4)C2)C3)cs1`, the result in assay [1], in assay [2], in assay [3], in assay [4] and in assay [5] was inactive.

On to `O=c1c2ccccc2[nH]c(=S)n1C1CCCCC1`, for which the result in assay [1], in assay [2], in assay [3], in assay [4] and in assay [5] was inactive.

For the molecule `CCOc1cccc2sc(NC(=O)c3ccc(Br)s3)nc12`, the outcome in assay [1], in assay [2], in assay [3], in assay [4] and in assay [5] was inactive.

`COc1cccc(C(=O)CC(=O)C(=O)Nc2ccc(C)cc2Cl)c1`: the outcome in assay [1], in assay [2], in assay [3], in assay [4] and in assay [5] was inactive.

With `CCOC(=O)c1sc(NC(=S)NC(=O)c2ccccc2)nc1C`, the result in assay [1], in assay [2], in assay [3], in assay [4] and in assay [5] was inactive.

Turning to `CC(C)CCn1c(SCC(=O)NC2CC2)nc2cc(Cl)ccc2c1=O`, the outcome in assay [1], in assay [2], in assay [3], in assay [4] and in assay [5] was inactive.

With `O=C(Nc1nnc(-c2ccccc2)o1)c1ccc(Cl)cc1`, the outcome in assay [1], in assay [3] and in assay [4] was inactive. The potentiation in assay [2] is 24% (active). Moreover, the activation in assay [5] was 23.9% (active).

`CCc1ccc2oc(C(=O)NC3CCS(=O)(=O)C3)cc(=O)c2c1` (stereo not given): the outcome in assay [1], in assay [2], in assay [3], in assay [4] and in assay [5] was inactive.

`COC(=O)CSc1nc(NC(C)C)nc(N(C)C)n1`: the outcome in assay [1], in assay [2], in assay [3], in assay [4] and in assay [5] was inactive.

Turning to `CC(C)Oc1cccc(C(=O)NC(=S)N2CCN(c3ccc(C(F)(F)F)cc3[N+](=O)[O-])CC2)c1`, the outcome in assay [1], in assay [4] and in assay [5] was inactive. Further, the potentiation is 35.5% (active) in assay [2] and 144% (active) in assay [3].

Regarding `CS(=O)(=O)c1ccc(C(=O)OCc2nnc(-c3ccccc3)o2)cc1[N+](=O)[O-]`, the result in assay [1], in assay [2], in assay [3], in assay [4] and in assay [5] was inactive.

As to `CC(C1CC2CCC1C2)n1c(-c2ccco2)n[nH]c1=S` (stereo not given), the outcome in assay [1], in assay [2], in assay [3], in assay [4] and in assay [5] was inactive.

Consider `COc1ccc(CC(=O)NC(=S)Nc2cccc(C)c2)cc1`, for which the outcome in assay [1], in assay [2], in assay [3], in assay [4] and in assay [5] was inactive.

Turning to `O=C(NC(=S)Nc1cccc(Cl)c1N1CCCCC1)c1cccs1`, the outcome in assay [1], in assay [3], in assay [4] and in assay [5] was inactive. Besides, the potentiation in assay [2] was 54% (active).

As to `O=C(NC(=S)Nc1ccccc1N1CCOCC1)c1ccc(-c2cc(Cl)ccc2Cl)o1`, the result in assay [1], in assay [2], in assay [3], in assay [4] and in assay [5] was inactive.

On to `O=C1CCCCCN1Sc1ccccc1`, for which the outcome in assay [1], in assay [3], in assay [4] and in assay [5] was inactive. Also, the potentiation in assay [2] was 18.5% (active).

As to `COc1ccccc1C(=O)NNC(=O)C(=O)NC(C)C`, the outcome in assay [1], in assay [2], in assay [3], in assay [4] and in assay [5] was inactive.

On to `O=C(NC(=S)Nc1ccccc1)c1cncc(C#Cc2ccccc2)c1`, for which the outcome in assay [1], in assay [3], in assay [4] and in assay [5] was inactive. Further, the potentiation in assay [2] was 37% (active).
